Experimental data from ChEMBL document CHEMBL1131103, “Synthesis and biological evaluation of 2-acyl analogues of paclitaxel (Taxol)” (J Med Chem, 1998).

Tests used:
Bos taurus [1] = species: Bos taurus; assay: Polymerizing activity of microtubule protein against the twice cycled microtubule protein; format: functional
In short: (§1)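 Twice-cycled microtubule protein, stored in liquid nitrogen, at 1.0 mg/mL final in 0.1 M MES, 1 mM EGTA, 0.5 mM MgCl₂, pH 6.6, 37 °C, no GTP. Compound at 2.5, 5.0 and 10 µM. Absorbance read every 10 s and initial linear slopes taken. EC0.01 = interpolated concentration giving an initial slope of 0.01 A unit/min.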

Bos taurus [2] = species: Bos taurus; assay: Polymerizing activity of tubulin in glutamate against bovine brain tubulin homogenate was measured at 0.4 M concentrations; format: functional
In short: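 Purified, electrophoretically homogeneous bovine brain tubulin assembled at room temperature without GTP or Mg²⁺ in 0.4 M monosodium glutamate (from 2 M stock, pH 6.6). Polymer pelleted by centrifugation. IC₅₀ = drug concentration lowering supernatant protein by 50% versus no-drug control. Up to 40 µM. At least three independent experiments, or at least two where IC₅₀ exceeded 40 µM.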

[3] = system: Panel ovarian (Carcinoma cell lines); assay: Cytotoxic activity was measured against human Ovarian carcinoma cell lines; format: functional, cell-based
In short: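 Ovarian carcinoma line 1A9, a subclone of A2780, grown as monolayers in 96-well plates for 96 h at 37 °C, 5% CO₂. Cell protein quantitated (Skehan method). IC₅₀ = concentration inhibiting the increase in cell protein by 50%.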

[4] = system: Panel colon (Carcinoma cell lines); assay: Cytotoxic activity was measured against human colon carcinoma cell lines; format: functional, cell-based
In short: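 HCT116 colon carcinoma monolayers in 96-well plates, 48 h at 37 °C under 5% CO₂. Cell protein measured. IC₅₀ = concentration giving 50% inhibition of the increase in cell protein.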

Burkitts lymphoma cell = assay: Cytotoxic activity against was measured human Burkitt lymphoma cell lines.; format: functional, cell-based
In short: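 CA46 Burkitt lymphoma cells in 5.0-mL suspension culture, counted after 24 h at 37 °C under 5% CO₂. IC₅₀ = drug concentration halving the increase in cell number. Highest concentration 100 nM. At least two independent experiments.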

Bos taurus [5] = species: Bos taurus; assay: Polymerizing activity of tubulin in glutamate against bovine brain tubulin homogenate was measured at 0.8M concentrations; format: functional
In short: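 Bovine brain tubulin, purified to electrophoretic homogeneity, in 0.8 M monosodium glutamate (from 2 M stock, pH 6.6), room temperature, no GTP. Polymer removed by centrifugation. IC₅₀ = concentration reducing supernatant protein by 50% relative to drug-free control. Maximum 40 µM. At least three independent experiments, or at least two for IC₅₀ over 40 µM.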

ptx-10/22 = assay: Relative resistance was measured against human paclitaxel-resistant cell lines; format: functional, cell-based; conditions: 1A9(PTX22)
Bos taurus [6] = species: Bos taurus; assay: Polymerizing activity of microtubule protein.; format: functional; in short: as §1

SMILES	EC0.01 (relative to paclitaxel) (Bos taurus [1])	IC50 (Bos taurus [2])	IC50 [3]	IC50 [4]	IC50 (Burkitts lymphoma cell)	IC50 (Bos taurus [5])	relative resistance (ptx-10/22)	EC0.01 (relative to paclitaxel) (Bos taurus [6])
CC(=O)O[C@H]1C(=O)[C@@]2(C)[C@H]([C@H](OC(=O)c3ccc(F)c(F)c3)[C@]3(O)C[C@H](OC(=O)[C@H](O)[C@@H](NC(=O)c4ccccc4)c4ccccc4)C(C)=C1C3(C)C)[C@]1(OC(C)=O)CO[C@@H]1C[C@@H]2O	2.2	> 1.7 relative to paclitaxel	3.4 relative to paclitaxel	2.7 relative to paclitaxel	0.33 relative to paclitaxel	3.1 relative to paclitaxel	0.57	–
COc1ccccc1C(=O)O[C@H]1[C@@H]2[C@]3(OC(C)=O)CO[C@@H]3C[C@H](O)[C@@]2(C)C(=O)[C@H](OC(C)=O)C2=C(C)[C@@H](OC(=O)[C@H](O)[C@@H](NC(=O)c3ccccc3)c3ccccc3)C[C@]1(O)C2(C)C	1.5	> 1.7 relative to paclitaxel	1.4 relative to paclitaxel	1.9 relative to paclitaxel	0.67 relative to paclitaxel	1.2 relative to paclitaxel	0.95	–
CC(=O)O[C@H]1C(=O)[C@@]2(C)[C@H]([C@H](OC(=O)c3cccc(I)c3)[C@]3(O)C[C@H](OC(=O)[C@H](O)[C@@H](NC(=O)c4ccccc4)c4ccccc4)C(C)=C1C3(C)C)[C@]1(OC(C)=O)CO[C@@H]1C[C@@H]2O	0.79	> 1.7 relative to paclitaxel	1.6 relative to paclitaxel	0.85 relative to paclitaxel	2.3 relative to paclitaxel	3.1 relative to paclitaxel	0.35	–
CCOc1cccc(C(=O)O[C@H]2[C@@H]3[C@]4(OC(C)=O)CO[C@@H]4C[C@H](O)[C@@]3(C)C(=O)[C@H](OC(C)=O)C3=C(C)[C@@H](OC(=O)[C@H](O)[C@@H](NC(=O)c4ccccc4)c4ccccc4)C[C@]2(O)C3(C)C)c1	–	1.4 relative to paclitaxel	1.7 relative to paclitaxel	1.6 relative to paclitaxel	1 relative to paclitaxel	1.2 relative to paclitaxel	0.37	1.1
CC(=O)O[C@H]1C(=O)[C@@]2(C)[C@H]([C@H](OC(=O)c3cc(F)c(F)cc3F)[C@]3(O)C[C@H](OC(=O)[C@H](O)[C@@H](NC(=O)c4ccccc4)c4ccccc4)C(C)=C1C3(C)C)[C@]1(OC(C)=O)CO[C@@H]1C[C@@H]2O	1.5	> 1.7 relative to paclitaxel	3.1 relative to paclitaxel	1.9 relative to paclitaxel	1 relative to paclitaxel	3.1 relative to paclitaxel	0.48	–
COc1cc(OC)cc(C(=O)O[C@H]2[C@@H]3[C@]4(OC(C)=O)CO[C@@H]4C[C@H](O)[C@@]3(C)C(=O)[C@H](OC(C)=O)C3=C(C)[C@@H](OC(=O)[C@H](O)[C@@H](NC(=O)c4ccccc4)c4ccccc4)C[C@]2(O)C3(C)C)c1	2.6	> 1.7 relative to paclitaxel	3.3 relative to paclitaxel	5.4 relative to paclitaxel	1 relative to paclitaxel	4.7 relative to paclitaxel	0.57	–
CC(=O)O[C@H]1C(=O)[C@@]2(C)[C@H]([C@H](OC(=O)c3cccc(OC(C)C)c3)[C@]3(O)C[C@H](OC(=O)[C@H](O)[C@@H](NC(=O)c4ccccc4)c4ccccc4)C(C)=C1C3(C)C)[C@]1(OC(C)=O)CO[C@@H]1C[C@@H]2O	> 140	> 1.7 relative to paclitaxel	15 relative to paclitaxel	17 relative to paclitaxel	1.3 relative to paclitaxel	> 8.9 relative to paclitaxel	0.29	–
CC(=O)O[C@H]1C(=O)[C@@]2(C)[C@H]([C@H](OC(=O)c3cccc([N+](=O)[O-])c3)[C@]3(O)C[C@H](OC(=O)[C@H](O)[C@@H](NC(=O)c4ccccc4)c4ccccc4)C(C)=C1C3(C)C)[C@]1(OC(C)=O)CO[C@@H]1C[C@@H]2O	0.69	> 1.7 relative to paclitaxel	1.3 relative to paclitaxel	0.88 relative to paclitaxel	1 relative to paclitaxel	1.6 relative to paclitaxel	0.76	–
CC(=O)O[C@H]1C(=O)[C@@]2(C)[C@H]([C@H](OC(=O)c3cc(N=[N+]=[N-])cc(N=[N+]=[N-])c3)[C@]3(O)C[C@H](OC(=O)[C@H](O)[C@@H](NC(=O)c4ccccc4)c4ccccc4)C(C)=C1C3(C)C)[C@]1(OC(C)=O)CO[C@@H]1C[C@@H]2O	0.67	> 1.7 relative to paclitaxel	1.3 relative to paclitaxel	1.6 relative to paclitaxel	1 relative to paclitaxel	4 relative to paclitaxel	0.4	–
